In publication PMC9050490 (RSC Advances, 2020) one finds IC50, inhibition and growth inhibition data, which are given here for two molecules.

Each structure is given as a SMILES string.

In assay [1] the test system is MCF-7 cells. Put plainly: MTT antiproliferative assay, MCF-7. Type of assay: cell-based. The settings on record: Homo sapiens, MCF7, read-out: Antiproliferative activity IC50. The essentials: (§1)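 Cells were pre-incubated 24 h at 37 °C under 5% CO2, then exposed to a range of test compound concentrations dissolved in culture medium. MTT (5 mg mL−1 solution) was added for 4 h and formazan dissolved in DMSO. Absorbance was read at 630 nm. IC50 came from a non-linear curve fit, and growth inhibition was also reported.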

Assay [2] has as its system A549 cells. Put plainly: MTT antiproliferative assay, A549. Type of assay: cell-based. The settings on record: Homo sapiens, A549, read-out: Antiproliferative activity IC50. In outline: as §1
Assay [3] has as its system Karpas299 cells. Put plainly: MTT antiproliferative assay, Karpas299. Type of assay: cell-based. The essentials: as §1
In assay [4] the test system is HepG2 cells. In words: MTT antiproliferative assay, HepG2. Type of assay: cell-based, human. The essentials: as §1
The test system of assay [5] is PC-3 cells. Put plainly: MTT antiproliferative assay, PC-3. The conditions noted are these: Homo sapiens, PC-3, read-out: Antiproliferative activity IC50. Type of assay: cell-based. The essentials: as §1

Take `C[C@@H](Oc1cc(-c2cnn(C3CCNCC3)c2)cnc1N)c1c(Cl)ccc(F)c1Cl` [Crizotinib]: the half-maximal inhibitory concentration (IC50) came out at 4.09 µM in assay [1]; 1.49 µM in assay [2]; 2.82 µM in assay [3] (Homo sapiens, KARPAS-299, read-out: Antiproliferative activity IC50); 10.6 µM in assay [4] (Homo sapiens, HepG2, read-out: Antiproliferative activity IC50); 7.33 µM in assay [5]. Also, the inhibition at 2 µg/mL in assay [4] (Homo sapiens, HepG2, read-out: growth inhibition, HepG2, 2 μg mL^−1, MTT) is 27.1%. Further, the inhibition at 20 µg/mL in assay [4] (Homo sapiens, HepG2, read-out: growth inhibition, HepG2, 20 μg mL^−1, MTT) was 97.8%.

For `CC1(C)[C@@H](O)CC[C@]2(C)[C@H]3C(=O)C=C4[C@@H]5C[C@@](C)(C(=O)N6CCN(C(=O)c7ccc(Cl)cc7)CC6)CC[C@]5(C)CC[C@@]4(C)[C@]3(C)CC[C@@H]12` [Compound 4i, 3β-Hydroxy-30-(4-(4-chlorobenzoyl)-1-piperazinyl)-olean-12-ene-11,30-dione], the growth inhibition is on record as 0.00% in assay [3] (Karpas299, 2 μg mL^−1, MTT); 12.76% in assay [3] (Karpas299, 20 μg mL^−1, MTT); 0.00% in assay [4] (HepG2, 2 μg mL^−1, MTT); 19.10% in assay [4] (HepG2, 20 μg mL^−1, MTT).
